Laboratory results reported in paper PMC5339005 (International Journal of Nanomedicine, 2017).
Counter-ions that a name gives are not always drawn. Square brackets hold non-standard residues; d marks the D form. Peptide text beside a SMILES is read from it. Sar = CNCC(=O)O

Experiments:
HCEpiC and ARPE-19 cells = assay: Gly-Sar cell viability by MTT assay; type: cell-based; conditions: even at 10 mM; cells not stated at the place (Figure S6)
HCEpiC [1] = assay: Flow cytometry uptake mechanism with endocytic inhibitors, HCEpiC; type: cell-based, human; conditions: inhibitor pre-incubated 30 min, nanocomposites 4 h
Method in brief: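 HCEpiC were seeded at 10^5 cells/well in 12-well plates and grown 6 days, with medium refreshed every 2 days. FITC-labeled nanocomposites (2 μg/mL FITC) were then added for 4 h at 37°C. Cells were rinsed twice with cold DPBS, trypsinized, resuspended at 5×10^5–1×10^6 cells/mL and read by flow cytometry at 495/525 nm. Untreated cells served as control; n=3.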

ARPE-19 cells [2] = assay: Flow cytometry uptake mechanism with endocytic inhibitors, ARPE-19; type: cell-based; conditions: inhibitor pre-incubated 30 min, nanocomposites 4 h
Method in brief: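 ARPE-19 cells were seeded at 10^5 cells/well in 12-well plates and grown 5 days, with one medium change. FITC-labeled nanocomposites (4 μg/mL FITC) were then added for 4 h at 37°C in serum-free medium. Cells were rinsed with cold PBS, trypsinized and read by flow cytometry at 495/525 nm. Untreated cells served as control; n=3.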

[3] = In vitro drug release, dynamic dialysis method; type: physicochemical; conditions: PBS pH 7.4, within 2 h
Method in brief: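 Free drug solution or drug-loaded nanosheet suspension (1 mL, 50 μg drug) was placed in a dialysis bag (MWCO 8–14 kDa) in PBS pH 7.4 at 35°C±0.5°C, shaken at 400 rpm. Samples of 0.5 mL were taken at 10–720 min, filtered through 0.22 μm and replaced with fresh PBS. Drug was quantified by HPLC.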

HCEpiC [4] = assay: Cellular uptake, inverted fluorescence microscope, HCEpiC; type: cell-based, human; conditions: 2 μg/mL FITC, 37°C, 1, 2 and 4 h
Method in brief: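 HCEpiC were grown in poly-L-lysine-coated flasks (2 μg/cm2) in serum-free corneal epithelial medium with growth supplement, under 5% CO2 at 37°C. They were seeded at 5×10^4 cells/well in 24-well plates and grown 6 days, with medium refreshed every 2 days. Cells were exposed for 1, 2 and 4 h at 37°C to FITC-labeled test nanocomposites, free FITC or polymer–FITC control solution, at 2 μg/mL FITC. They were washed three times with DPBS and imaged by inverted fluorescence microscopy.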

ARPE-19 cells [5] = assay: Cellular uptake, inverted fluorescence microscope, ARPE-19; type: cell-based; conditions: ARPE-19, 4 μg/mL FITC, 37°C, 1, 2 and 4 h
Method in brief: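 ARPE-19 cells were grown in DMEM/F-12 with 10% FBS under 5% CO2 at 37°C. They were seeded at 5×10^4 cells/well in 24-well plates and grown 2 days. Cells were exposed for 1, 2 and 4 h at 37°C to FITC-labeled test nanocomposites, free FITC or polymer–FITC control solution (3.8×10−4% or 0.008% w/v polymer), at 4 μg/mL FITC. They were washed three times with PBS and imaged by inverted fluorescence microscopy.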

| Structure (SMILES) | Effect of inhibitor on cellular uptake of FITC-labeled nanocomposites vs control (HCEpiC [1]) | Effect of inhibitor on cellular uptake of FITC-labeled nanocomposites vs control (ARPE-19 cells [2]) | also measured |
| --- | --- | --- | --- |
| CN(CC(=O)O)C(=O)CN [Gly-Sar] (H-Gly-[Sar]-OH) | – | – | Cytotoxicity (cell viability by MTT) (HCEpiC and ARPE-19 cells): no cytotoxicity |
| C[C@@H]1[C@H](O)[C@@H](C)/C=C/C=C/CC/C=C/C=C/C=C/C=C/C(O[C@H]2O[C@H](C)[C@@H](O)[C@H](N)[C@@H]2O)CC2O[C@](O)(CC(O)C(O)CCC(O)CC(O)CC(O)CC(=O)O[C@H]1C)CC(O)C2C(=O)O (stereo partly shown) [Nystatin, nystatin] | no significant influence | no significant influence | – |
| O=C([O-])c1cc(=O)c2c3nc4ccccc4oc-3cc(=O)c2[nH]1.[Na+] [PRN solution, Pirenoxine sodium] | – | – | Cumulative release of PRN [3]: ~ 100% |
| N=C(N)NC(=O)c1nc(Cl)c(N)nc1N [amiloride] | no effect | no effect | – |
| CN(C)CCCN1c2ccccc2Sc2ccc(Cl)cc21 [chlorpromazine, chlorpromazine hydrochloride] | significantly decreased | significantly decreased | – |
| O=C1OC2(c3ccc(O)cc3Oc3cc(O)ccc32)c2ccc(N=C=S)cc21 [free FITC, fluorescein isothiocyanate (FITC) isomer I] | – | – | Fluorescence of cells (cellular uptake) (HCEpiC [4]): negligible fluorescence; Fluorescence of cells (cellular uptake) (ARPE-19 cells [5]): negligible fluorescence |
| O=c1c(-c2ccc(O)cc2)coc2cc(O)cc(O)c12 [genistein] | no significant influence | no significant influence | – |
| OC[C@H]1O[C@@](CO)(O[C@H]2O[C@H](CO)[C@@H](O)[C@H](O)[C@H]2O)[C@@H](O)[C@@H]1O [hypertonic sucrose, sucrose] | significantly decreased | significantly decreased | – |
| [N-]=[N+]=[N-].[Na+] [sodium azide] | decreased | decreased | – |
